Experiment [1] deals with Mus musculus. Description: Anticonvulsant activity by using a standard maximal electroshock test (MES) in mice, by intraperitoneal administration of the compound. The class given is functional. As to conditions: ip. The procedure, abridged:
(§1)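 Supramaximal electroshock: 50-mA current (60 Hz, 0.20 s) via corneal electrodes induced hind-limb tonic extension; inhibition of this component scored as activity. Mice dosed ip and/or po in aqueous solution or suspension (ca. 0.1% Tween 80, distilled water). Tested at 30, 60, 120 and 240 min (sometimes 45 min); ten mice per time point.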
For orientation: The maximal electroshock test induces tonic seizures with an electrical stimulus.

Experiment [2] concerns Mus musculus. The experiment in a line: Anticonvulsant activity following p.o. administration by standard maximal electroshock test in mice. Particulars: po. The class given is functional. An outline of the steps: as §1
The test system of experiment [3] is Mus musculus. The experiment in a line: Percentage block of the hind-limb tonic-extensor seizure was determined after application of an electric shock to mice for 120 min followed by 100 mg/kg intraperitoneal dose. The class given is functional. An outline of the steps: as §1
Experiment [4] has as its system Mus musculus. The experiment in a line: Percentage block of the hind-limb tonic-extensor seizure was determined after application of an electric shock to mice for 60 min followed by 200 mg/kg peroral dose. The format is functional. Particulars: route oral. An outline of the steps:
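Mouse MES test: supramaximal seizure from a 50-mA current (60 Hz, 0.20-s) through corneal electrodes. […] Ten mice per time point. Compound given in aqueous solution or in suspension in ca. 0.1% Tween 80 and distilled water. Free food and water except during testing.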

The subject of experiment [5] is Mus musculus. The experiment in a line: Percentage block of the hind-limb tonic-extensor seizure was determined after application of an electric shock to mice for 30 min followed by 200 mg/kg peroral dose. The format is functional. Particulars: route oral. The procedure, abridged:
as §1

The subject of experiment [6] is Mus musculus. Description: Percentage block of the hind-limb tonic-extensor seizure was determined after application of an electric shock to mice for 30 min followed by 100 mg/kg intraperitoneal dose. The format is functional. The procedure, abridged:
as §1

The subject of experiment [7] is Mus musculus. Description: Percentage block of the hind-limb tonic-extensor seizure was determined after application of an electric shock to mice for 120 min followed by 200 mg/kg peroral dose. The class given is functional. As to conditions: route oral. The procedure, abridged: as §1
For experiment [8], the system named is Mus musculus. The experiment in a line: Percentage block of the hind-limb tonic-extensor seizure was determined after application of an electric shock to mice for 240 min followed by 200 mg/kg peroral dose. The format is functional. Particulars: route oral. The procedure, abridged: as §1
Experiment [9] deals with Mus musculus. The experiment in a line: Percentage block of the hind-limb tonic-extensor seizure was determined after application of an electric shock to mice for 60 min followed by 100 mg/kg intraperitoneal dose. The class given is functional. The procedure, abridged:
as §1

The test system of experiment [10] is Mus musculus. Description: Percentage block of the hind-limb tonic-extensor seizure was determined after application of an electric shock to mice for 240 min followed by 100 mg/kg intraperitoneal dose. The format is functional. An outline of the steps: as §1
Experiment [11] concerns Mus musculus. The experiment in a line: Anticonvulsant activity by using a standard maximal electroshock test (MES) in mice, by 100 mg/kg intraperitoneal administration of the compound; I=inactive, 0-10% block. The class given is functional, organism-based. More on the design: dose 100 mg/kg. The procedure, abridged:
as §1

Calls of active or inactive are those of the source. No cut-off for these calls is given here.

Drawing on ChEMBL document CHEMBL1123867, “Anticonvulsant O-alkyl sulfamates. 2,3:4,5-Bis-O-(1-methylethylidene)-beta-D-fructopyranose sulfamate and related compounds” (1987), this text covers ED50 and Block for eleven compounds.

For orientation: ED50 means the dose that gives a 50% effect, or the effect in half of the subjects.

Consider `CCCCCCCCCC1(C)OCC(COS(N)(=O)=O)O1` (centres undefined), for which the ED50 is 319 mg/kg with Mus musculus [1] and above 200 mg/kg in the experiment with Mus musculus [2].
Consider `CC(=O)Nc1nnc(S(N)(=O)=O)s1` [ACETAZOLAMIDE], for which the ED50 with Mus musculus [2] is 45 mg/kg.
Consider `CC1(C)OCC(COS(N)(=O)=O)O1` (centres undefined), for which the Block is 90% in the experiment with Mus musculus [3]; 90% in the experiment on Mus musculus [4]; 70% in the experiment with Mus musculus [5]; 50% in the experiment with Mus musculus [6]; 100% in the experiment with Mus musculus [7]; 100% in the experiment with Mus musculus [8]. The Block with Mus musculus [9] and in the experiment on Mus musculus [10] was 70% throughout. Also, the ED50 in the experiment with Mus musculus [1] is around 100 mg/kg; with Mus musculus [2], around 75 mg/kg.
Consider `CC1(C)O[C@@H]2CO[C@@]3(COS(=O)(=O)N=[N+]=[N-])OC(C)(C)OC3[C@@H]2O1` (some centres undefined), for which the Block was determined as 50% in the experiment with Mus musculus [3]; 50% with Mus musculus [4]; 30% with Mus musculus [5]; 20% in the experiment on Mus musculus [6]; 70% with Mus musculus [7]; 100% in the experiment on Mus musculus [8]. Moreover, the Block in the experiment on Mus musculus [9] is 40%; in the experiment with Mus musculus [10], 30%. The ED50 with Mus musculus [1] was above 100 mg/kg; in the experiment with Mus musculus [2] it was around 200 mg/kg.
As to `CC1(C)OC2C3OC4(CCCCC4)O[C@@H]3CO[C@@]2(COS(N)(=O)=O)O1` (some centres undefined), the Block was 0% in the experiment with Mus musculus [3]; 0% with Mus musculus [4]; 10% in the experiment on Mus musculus [5]; 0% in the experiment on Mus musculus [6]; 20% with Mus musculus [7]; 20% in the experiment with Mus musculus [8]. The Block in the experiment on Mus musculus [9] and in the experiment with Mus musculus [10] was 0% in each case. Besides, in the experiment on Mus musculus [11], the ED50 result is “inactive”. This compound had an ED50 in the experiment with Mus musculus [2] above 400 mg/kg.
As to `NS(=O)(=O)OCC(c1ccccc1)c1ccccc1`, the Block in the experiment on Mus musculus [3] was determined as 0%; in the experiment with Mus musculus [4], 70%; in the experiment on Mus musculus [5], 80%; with Mus musculus [6], 0%; with Mus musculus [7] it was 80%; with Mus musculus [8], 100%. Also, the Block in the experiment on Mus musculus [9] and with Mus musculus [10] was 0% each time. In addition, in the experiment on Mus musculus [11], the ED50 entry was “inactive”. Moreover, the 50% effective dose (ED50) with Mus musculus [2] worked out at 147 mg/kg.
Regarding `NS(=O)(=O)OCCc1ccccc1` [SULFAMIC ACID PHENETHYL ESTER], the Block is given as 70% in the experiment on Mus musculus [3]; 100% in the experiment with Mus musculus [4]; 70% with Mus musculus [5]; 90% in the experiment on Mus musculus [6]; 100% in the experiment with Mus musculus [7]; 80% in the experiment on Mus musculus [8]. Moreover, the Block in the experiment on Mus musculus [9] is 100%; in the experiment with Mus musculus [10] it was 20%. The ED50 in the experiment on Mus musculus [1] is around 50 mg/kg; in the experiment on Mus musculus [2], around 100 mg/kg.
As for `NS(=O)(=O)OCC1CCCCO1` (centres undefined), the figures for the ED50 with Mus musculus [1] and in the experiment with Mus musculus [2] were 195 mg/kg and 154 mg/kg, respectively.
Regarding `CC1(C)OC[C@@H]2O[C@@]3(COS(N)(=O)=O)OC(C)(C)OC3[C@@H]2O1` (some centres undefined), the Block was 20% in the experiment on Mus musculus [3]; 80% in the experiment with Mus musculus [4]; 70% in the experiment with Mus musculus [5]; 30% in the experiment on Mus musculus [6]; 70% with Mus musculus [7]; 50% with Mus musculus [8]. In addition, the Block is reported as 50% in the experiment with Mus musculus [9] and 0% in the experiment on Mus musculus [10]. The results for the ED50 in the experiment on Mus musculus [1] and in the experiment on Mus musculus [2] were 100 mg/kg and 150 mg/kg, respectively.
Take `CN(C)S(=O)(=O)OC[C@@]12OC[C@H]3OC(C)(C)OC3C1OC(C)(C)O2` (some centres undefined): the Block with Mus musculus [3] worked out at 50%; in the experiment with Mus musculus [4], 40%; in the experiment with Mus musculus [5], 30%; in the experiment on Mus musculus [6], 30%; with Mus musculus [7], 80%; in the experiment with Mus musculus [8] it was 80%. Also, the Block in the experiment with Mus musculus [9] and in the experiment on Mus musculus [10] was 30% each time. In addition, the ED50 was above 100 mg/kg with Mus musculus [1] and above 200 mg/kg with Mus musculus [2].
As to `NS(=O)(=O)OCC1COc2ccccc2O1` (centres undefined), the Block with Mus musculus [3] was found to be 30%; with Mus musculus [4], 100%; with Mus musculus [5] it was 100%; with Mus musculus [7] it was 80%; with Mus musculus [8], 80%; in the experiment on Mus musculus [9], 60%. The same compound gave a Block in the experiment with Mus musculus [10] of 0%. The ED50 with Mus musculus [1] is around 100 mg/kg; in the experiment with Mus musculus [2], 118 mg/kg.
